Apaf1 inhib = human Apaf-1 inhibition; O14727; reconstituted apoptosome caspase-3 activity, DEVD-Rh110 fluorescence; inhibition, % at 20 µM; 330,000 compounds, 0.71% hits; AID 489030; active means inhibition of at least 40% at 20 µM;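 further: plate controls were DMSO wells for no effect and DEVD-CHO caspase inhibitor wells for full effect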
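Material: cell-free apoptosome with Apaf-1, procaspase-3 and caspase-9; Buffer or medium: Hepes pH 7.5 with detergent and BSA; Reagent: cytochrome c trigger plus (Z-DEVD)2-Rh110 caspase-3 substrate; Times: compound with Apaf-1, dATP, procaspase-3 30 min, then 50 min reaction, room temperature; Technique: Rh110 fluorescence intensity.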
SENP1 FRET inh = inhibitors of human SENP1 SUMO protease catalytic domain. Q9P0U3. recombinant SENP1 catalytic domain, CyPet-SUMO1-YPet FRET cleavage. inhibition, % at 10 µM. 360,000 compounds, 0.21% hits;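 active means inhibition at least 30% at 10 µM, raw YFP signal under a set limit, fluorescence ratio 0.5 to 1.5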;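 further: 0% = enzyme with DMSO and 100% = no enzyme wells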
Target sequence (Q9P0U3 419-644 limits assumed): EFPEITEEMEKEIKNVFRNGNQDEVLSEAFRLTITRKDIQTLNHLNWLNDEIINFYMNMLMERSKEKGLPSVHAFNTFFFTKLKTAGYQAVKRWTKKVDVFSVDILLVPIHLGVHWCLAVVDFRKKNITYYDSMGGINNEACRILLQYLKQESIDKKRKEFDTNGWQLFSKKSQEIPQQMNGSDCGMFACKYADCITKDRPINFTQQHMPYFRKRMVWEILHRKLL
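Test system: recombinant human SENP1 catalytic domain, His6-tagged / Medium: pH 8 Tris buffer with EDTA, NaCl, BME, BSA, NP40, catalase / Also added: SUMO1 FRET substrate flanked by Cypet and Ypet, 25 nM / Times: 50 min reaction at room temperature / Signal: FRET, CFP and YFP emission / Control set: no-enzyme low control and enzyme-plus-DMSO high control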
SENP6 inh = blocks the human protease SENP6. Q9GZR1. Recombinant SENP6 catalytic domain, aminoluciferin luminescence. inhibition, % at 10 µM. 330,000 compounds, 1.8% hits. AID 2599;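 active means inhibition above about 50% at the single tested dose, limit read from the data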;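 further: plate controls were DMSO wells with enzyme for no effect and DMSO wells lacking enzyme for full effect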
SENP7 block = inhibitors of human SENP7 protease | Q9BQF6 | recombinant SENP7, Z-RLRGG-aminoluciferin luminescence, 40 min | inhibition, % at 5 µM | 330,000 compounds, 1.5% hits | AID 434973;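 active means inhibition above about 50% at the single test dose, limit read from the data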;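 further: plate controls were DMSO with enzyme for no effect and no enzyme buffer wells for full effect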
Target sequence (Q9BQF6 706-1050 limits assumed): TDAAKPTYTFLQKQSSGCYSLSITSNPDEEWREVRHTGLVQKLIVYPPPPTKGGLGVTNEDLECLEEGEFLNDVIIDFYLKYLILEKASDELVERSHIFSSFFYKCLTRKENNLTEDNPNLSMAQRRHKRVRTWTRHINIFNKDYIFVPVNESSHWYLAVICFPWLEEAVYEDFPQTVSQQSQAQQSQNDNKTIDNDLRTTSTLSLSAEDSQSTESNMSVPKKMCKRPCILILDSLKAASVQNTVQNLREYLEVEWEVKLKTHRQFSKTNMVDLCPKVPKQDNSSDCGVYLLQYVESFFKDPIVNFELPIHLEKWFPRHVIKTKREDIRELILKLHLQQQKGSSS
SENP8 block-1 = inhibitors of human SENP8 protease. purified SENP8, Z-RLRGG-aminoluciferin cleavage, luminescence. 330,000 compounds, 1.2% hits. Q96LD8. inhibition, % at 10 µM; in the data active means inhibition above about 50%
SENP8 block-2 = SENP8 (human) protease inhibition. AID 602440. Q96LD8. recombinant SENP8, Nedd8 substrate fluorescence. inhibition, % at 20 µM. 360,000 compounds, 0.64% hits; in the data active means inhibition mostly above about 40%, no sharp cut-off; inactive means mostly below about 27%
Apaf-1 inh conf = confirmation of Apaf-1 inhibitors; shares compounds with Apaf1 inhib; reconstituted apoptosome, caspase-3 DEVD-Rh110 fluorescence; inhibition, % at 20 µM; 1,800 compounds, 25% hits;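 active means mean inhibition of at least 40% at 20 µM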;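 further: plate controls were DMSO wells for no effect and DEVD-CHO caspase inhibitor control wells for full effect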
Rh110 quench = interferes with Rh110 fluorescence, flagging false Apaf-1 inhibitors; 1,800 tested, under 10 active; shares compounds with Apaf1 inhib; AID 504615; Rh110 fluorescence interference, quenched caspase reaction; activation (fluorescence interference), % at 20 µM;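 active means signal rise of 40% or more at 20 µM, treated as a fluorescence artifact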
Apaf1 inh interf = counter-screen for Apaf-1 inhibitors: fluorescence interference, dose response | shares compounds with Apaf1 inhib | fluorescence interference counterscreen, Apaf-1 assay format | IC50, µM | 460 tested, under 10 active | AID 588538; call rule not given here
* = called active by the depositor. Most compounds without a hit are left out; they make up all but 2.9% or so of the library.

Results for Cc1cccc(NC2=C(NC(=O)c3ccccc3)C(=O)c3ccccc3C2=O)c1 ?
Apaf1 inhib: 73*; SENP1 FRET inh: -1; SENP6 inh: 43; SENP7 block: 17; SENP8 block-1: 18; SENP8 block-2: 76*; Apaf-1 inh conf: 58*; Rh110 quench: 11; Apaf1 inh interf: >100

How did O=C(c1cc(Br)c(Br)s1)N1CCc2ccccc2C1 do in these assays?
Apaf1 inhib: 11; SENP1 FRET inh: -1; SENP6 inh: 16; SENP7 block: -2; SENP8 block-1: 16; SENP8 block-2: 5

What do the screens show for `Cn1c(=O)n(C)c2cc(/C=N/NC(=O)c3cc4cc(Br)ccc4o3)ccc21`?
Apaf1 inhib: 43*; SENP1 FRET inh: -5; SENP6 inh: -13; SENP7 block: 4; SENP8 block-1: 3; SENP8 block-2: -415; Apaf-1 inh conf: 11; Rh110 quench: -1

How did CC1(C)C2CCC1(C)C(OC(=O)CNc1ccccc1)C2 (stereo unspecified) do in these assays?
Apaf1 inhib: -3; SENP1 FRET inh: 1; SENP6 inh: 6; SENP7 block: 1; SENP8 block-1: 3; SENP8 block-2: 38

What do the screens show for `CCCNc1c(F)c(F)c2c(C)c3ccccc3nc2c1F`?
Apaf1 inhib: 51*; SENP1 FRET inh: 10; SENP6 inh: 25; SENP7 block: -1; SENP8 block-1: 1; SENP8 block-2: -37; Apaf-1 inh conf: 33; Rh110 quench: 4

How did CC1=C(C(=O)N(C(C)C)C(C)C)CC(CC(=O)NCc2cccs2)C(=O)N1CCCN1CCCC1=O (stereo unspecified) do in these assays?
SENP1 FRET inh: 0; SENP8 block-2: 7

What do the screens show for `CC12CCC(=O)C=C1CCC1C2C(O)CC2(C)C1CCC2(O)C(=O)COC(=O)CCC1CCCC1` (stereo unspecified)?
SENP1 FRET inh: 4; SENP8 block-2: -4

Results for C#CCOCCOCCOCCNc1nc(N2CCN(C(=O)CCCCCCCCCCNC(=O)Cn3cc(C[C@@H](C)O)nn3)CC2)nc(N2CCN(C(=O)CCCCCCCCCCNC(=O)[C@H](CCCN=C(N)N)n3cc(C[C@@H](C)CC)nn3)CC2)n1 ?
Apaf1 inhib: 62*; SENP1 FRET inh: -2; SENP6 inh: -19; SENP7 block: -1; SENP8 block-1: 5; SENP8 block-2: 9; Apaf-1 inh conf: 36; Rh110 quench: 6

Results for Cc1ccc(NC(=O)c2ccc(N3CCCC3=O)cc2)cc1S(=O)(=O)N1CCCCC1 ?
Apaf1 inhib: -7; SENP1 FRET inh: 2; SENP6 inh: -3; SENP7 block: -2; SENP8 block-1: 1; SENP8 block-2: -5

Results for CN(C)CC(=O)c1c(N)n(Cc2ccccc2)c(=O)n(C)c1=O ?
Apaf1 inhib: -10; SENP1 FRET inh: 2; SENP6 inh: 0; SENP7 block: -3; SENP8 block-1: 1; SENP8 block-2: 19

Results for Cc1ccc(C(=O)Nc2ccccn2)cc1S(=O)(=O)N1CCOCC1 ?
Apaf1 inhib: 43*; SENP1 FRET inh: 0; SENP6 inh: -11; SENP7 block: 3; SENP8 block-1: -8; SENP8 block-2: -4; Apaf-1 inh conf: 33; Rh110 quench: 3

What do the screens show for `CC(C)(C)C1CCN2CCCC(c3ccccc3)(C1)C2=O` (stereo unspecified)?
SENP1 FRET inh: 2; SENP8 block-2: 6

Results for COc1ccc(N=C2C(=Nc3ccc(OC)cc3)N(c3ccc(OC)cc3)C(=S)N2c2ccccc2)cc1 ?
Apaf1 inhib: 75*; SENP1 FRET inh: -20; SENP6 inh: -10; SENP7 block: -2; SENP8 block-1: -1; SENP8 block-2: -134; Apaf-1 inh conf: 7; Rh110 quench: 9

Results for COc1ccc(C2=C(Nc3ccc(C)cc3)c3ccccc3C2=O)cc1 ?
Apaf1 inhib: 5; SENP1 FRET inh: 3; SENP6 inh: 1; SENP7 block: 10; SENP8 block-1: -2; SENP8 block-2: 23

Results for CCCCCOC(=O)c1c(N)n(CCOC)c2nc3ccccc3nc12 ?
Apaf1 inhib: 94*; SENP1 FRET inh: -102; SENP6 inh: 9; SENP7 block: 64*; SENP8 block-1: 63*; SENP8 block-2: -262; Apaf-1 inh conf: 27; Rh110 quench: 13

How did Fc1cccc(/C=N/Nc2nc3ccccc3[nH]2)c1 do in these assays?
Apaf1 inhib: 21; SENP6 inh: -12; SENP7 block: 6; SENP8 block-1: -14

What do the screens show for `CC(=O)c1ccc(N2CCN(S(=O)(=O)c3ccc4c5c3CC(=O)N5CC(C)S4)CC2)cc1` (stereo unspecified)?
Apaf1 inhib: 56*; SENP1 FRET inh: 0; SENP6 inh: 14; SENP7 block: 18; SENP8 block-1: 6; SENP8 block-2: -109; Apaf-1 inh conf: 42*; Rh110 quench: 6; Apaf1 inh interf: >100

How did FC(F)(F)C1=Nc2cccc3cccc(c23)N1 do in these assays?
Apaf1 inhib: 66*; SENP1 FRET inh: 11; SENP6 inh: -13; SENP7 block: 22; SENP8 block-1: 12; SENP8 block-2: 62*; Apaf-1 inh conf: 63*; Rh110 quench: 4; Apaf1 inh interf: >100

How did CCNC(=O)C1CCCN(C(=O)C(c2ccccc2)c2ccccc2)CC1 (stereo unspecified) do in these assays?
SENP1 FRET inh: 1; SENP8 block-2: 9

Assay outcomes deposited in PubChem by Sanford-Burnham Center for Chemical Genomics.
